The target of experiment [1] is T1, cGnRH-R-I (Gallus gallus, UniProt Q9DDC9).
T1 sequence (Q9DDC9 1-375): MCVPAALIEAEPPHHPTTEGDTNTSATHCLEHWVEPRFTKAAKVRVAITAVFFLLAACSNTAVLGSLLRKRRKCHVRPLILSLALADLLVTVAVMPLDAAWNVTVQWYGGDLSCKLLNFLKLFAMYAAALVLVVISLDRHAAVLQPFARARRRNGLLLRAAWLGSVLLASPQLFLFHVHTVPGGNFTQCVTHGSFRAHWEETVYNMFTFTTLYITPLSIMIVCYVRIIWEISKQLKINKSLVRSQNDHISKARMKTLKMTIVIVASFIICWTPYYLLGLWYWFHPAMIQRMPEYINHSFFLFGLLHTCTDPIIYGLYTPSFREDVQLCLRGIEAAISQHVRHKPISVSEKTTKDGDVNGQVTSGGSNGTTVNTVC
The experiment in a line: Inositol phosphate assay, cGnRH-R-I transfected COS-7 cells. Type of experiment: cell-based, chicken. An outline of the steps: (§1)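 COS-7 cells were electroporated with a chicken type I or type III GnRH receptor expression construct and grown in DMEM with 10% FCS, 4 mM L-glutamine and penicillin/streptomycin at 37 °C, 5% CO2. After 24 h, cells were labelled 24 h with [3H]-myo-inositol in inositol-free DMEM. They were then washed in 25 mM HEPES-DMEM with 10 mM LiCl and stimulated 1 h at 37 °C with analogue. Antagonist mode included 1 nM GnRH-II. Reactions were stopped with 10 mM formic acid. Total inositol phosphates were eluted from Dowex with 1 M ammonium formate/0.1 M formic acid. Assays were run in triplicate and fitted by non-linear regression.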

The target of experiment [2] is T2, cGnRH-R-III (Gallus gallus, UniProt Q5EFE0).
T2 sequence (Q5EFE0 1-419): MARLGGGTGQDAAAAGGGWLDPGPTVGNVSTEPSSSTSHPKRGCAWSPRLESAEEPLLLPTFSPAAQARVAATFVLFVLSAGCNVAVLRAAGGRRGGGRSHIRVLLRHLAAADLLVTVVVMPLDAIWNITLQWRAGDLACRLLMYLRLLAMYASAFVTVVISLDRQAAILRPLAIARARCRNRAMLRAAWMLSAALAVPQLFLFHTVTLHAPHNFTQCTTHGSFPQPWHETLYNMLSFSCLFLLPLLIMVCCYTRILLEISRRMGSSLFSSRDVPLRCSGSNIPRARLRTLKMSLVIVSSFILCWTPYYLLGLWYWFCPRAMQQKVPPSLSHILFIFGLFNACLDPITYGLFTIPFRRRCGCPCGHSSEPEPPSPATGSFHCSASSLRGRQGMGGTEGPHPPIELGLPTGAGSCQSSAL
The experiment is described as follows: Inositol phosphate assay, cGnRH-R-III transfected COS-7 cells. Type of experiment: cell-based, chicken. An outline of the steps: as §1

Experiment [3] addresses T1, cGnRH-R-I. The experiment in a line: Whole cell radioligand binding assay, cGnRH-R-I transfected COS-7 cells. Set-up: species or system chicken.
For experiment [4], the target named is T2, cGnRH-R-III. The experiment in a line: Whole cell radioligand binding assay, cGnRH-R-III transfected COS-7 cells. On the set-up: species or system chicken.

“Also recorded” adds a separate entry of the source. Square brackets hold non-standard residues; d marks the D form. Peptide text beside a SMILES is read from it. pGlu = O=C1CC[C@@H](C(=O)O)N1

As for `CC(C)C[C@H](NC(=O)[C@H](Cc1c[nH]c2ccccc12)NC(=O)CNC(=O)[C@H](Cc1ccc(O)cc1)NC(=O)[C@H](CO)NC(=O)[C@H](Cc1c[nH]c2ccccc12)NC(=O)[C@H](Cc1c[nH]cn1)NC(=O)[C@@H]1CCC(=O)N1)C(=O)N1CCC[C@H]1C(=O)NCC(N)=O` [sGnRH-III] ([pGlu]HWSYGWLPG-NH2), the EC50 (in general, the concentration that produces a half-maximal response) on cGnRH-R-I [1] is 10.3 nM; at cGnRH-R-III [2], 21 nM.
For “GnRH-II ([pGlu]HWSHGWYPG-NH2; ends and bridges not checked; UniProt O43555 24-33, looked up)”, the “inositol phosphate production potency, GnRH-II relative to cGnRH-I” value with cGnRH-R-I [1] (cGnRH-R-I) is “four times more potent; also recorded: four times more potently”. The “inositol phosphate accumulation, GnRH-II relative to cGnRH-I” value with cGnRH-R-III [2] (cGnRH-R-III transfected cells) was “six times more effective”. Further, in the experiment with cGnRH-R-I [3], the “fold higher affinity for GnRH-II than for cGnRH-I” value amounted to 21 fold and the “fold higher affinity for GnRH-II than for sGnRH-III” value was 16 fold. Moreover, in the experiment with cGnRH-R-III [4], the “fold higher affinity for GnRH-II than for cGnRH-I” value is 35 fold and the “fold higher affinity for GnRH-II than for sGnRH-III” value is 16 fold.

Source of the values: paper PMC2695661 (The Journal of Endocrinology, 2009).
